Laboratory results reported in ChEMBL document CHEMBL1127358 (J Med Chem, 1994).

How the values were obtained:
[1] = target: T1, Muscarinic acetylcholine receptor M1 (Rattus norvegicus, UniProt P08482); assay: Tested for affinity constant against M1 muscarinic receptor in rat cortex using [3H]pirenzepine
T1 sequence (P08482 whole entry): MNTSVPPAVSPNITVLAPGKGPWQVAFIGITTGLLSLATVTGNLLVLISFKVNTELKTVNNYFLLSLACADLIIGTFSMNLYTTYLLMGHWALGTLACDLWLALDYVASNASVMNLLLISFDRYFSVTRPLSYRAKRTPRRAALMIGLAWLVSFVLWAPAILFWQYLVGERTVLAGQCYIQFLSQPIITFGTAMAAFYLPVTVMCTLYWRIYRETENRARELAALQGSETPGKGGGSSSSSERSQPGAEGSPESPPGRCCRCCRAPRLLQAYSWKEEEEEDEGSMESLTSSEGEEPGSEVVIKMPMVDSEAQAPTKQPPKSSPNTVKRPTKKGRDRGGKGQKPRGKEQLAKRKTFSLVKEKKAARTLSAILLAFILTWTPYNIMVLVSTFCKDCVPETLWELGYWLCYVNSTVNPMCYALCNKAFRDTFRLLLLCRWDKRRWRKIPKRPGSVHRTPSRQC

[2] = target: Muscarinic acetylcholine receptor M3 (Rattus norvegicus, UniProt P08483); assay: Tested for affinity constant against M3 muscarinic receptor in rat submaxillary gland using [3H]NMS; assay type: tissue-based
[3] = Tested for affinity constant against M4 muscarinic receptor in NG 108-15 cell homogenates using [3H]NMS; assay type: cell-based
[4] = target: T2, Muscarinic acetylcholine receptor M3 (Cavia porcellus, UniProt Q8VH26); assay: Antagonistic activity against M3 muscarinic receptor in guinea pig left ileum derived by plotting log(DR - 1) vs log[antagonist]; assay type: functional, tissue-based; details: read-out: pA2 (converted)
Procedure, shortened: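 Guinea pig tissue. Ileum: terminal segments about 2 cm, 1 g tension, 37 °C, Tyrode solution, isotonic recording. Carbachol dose–response curves (0.01–0.5 μM) at 30 min intervals, second curve as control. Repeated after 60 min antagonist incubation. Dose ratios at agonist EC50, one to six antagonist concentrations, each tested 4–8 times. pA2 from Schild plot of log(DR−1); mean ± SE.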

[5] = target: T2, Muscarinic acetylcholine receptor M3; assay: Antagonistic activity against M3 muscarinic receptor in guinea pig left ileum derived by plotting log(DR - 1) vs log[antagonist]; inactive up to a concentration of 10; assay type: functional, tissue-based; details: read-out: pA2 (converted)
Procedure, shortened: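 Guinea pig ileum segments at 37 °C in Tyrode solution, isotonic recording. Carbachol dose–response curves were run before and after 60 min antagonist incubation. Compounds were tested up to 10 μM antagonist, and inactivity was scored up to that concentration.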

[6] = target: Muscarinic acetylcholine receptor M2 (Cavia porcellus); assay: Antagonistic activity against M2 muscarinic receptor in guinea pig left atrium derived by plotting log(DR - 1) vs log[antagonist]; details: read-out: pA2 (converted)
[7] = test system: Muscarinic acetylcholine receptors M2 & M3 (Cavia porcellus); assay: Selectivity ratio is the antilog of the difference between the pA2 values at guinea pig left atrium and ileum muscarinic receptors
[8] = target: T3, Muscarinic acetylcholine receptor M2 (Rattus norvegicus, UniProt P10980); assay: Tested for affinity constant against M2 muscarinic receptor rat heart using [3H]-NMS
T3 sequence (P10980 whole entry): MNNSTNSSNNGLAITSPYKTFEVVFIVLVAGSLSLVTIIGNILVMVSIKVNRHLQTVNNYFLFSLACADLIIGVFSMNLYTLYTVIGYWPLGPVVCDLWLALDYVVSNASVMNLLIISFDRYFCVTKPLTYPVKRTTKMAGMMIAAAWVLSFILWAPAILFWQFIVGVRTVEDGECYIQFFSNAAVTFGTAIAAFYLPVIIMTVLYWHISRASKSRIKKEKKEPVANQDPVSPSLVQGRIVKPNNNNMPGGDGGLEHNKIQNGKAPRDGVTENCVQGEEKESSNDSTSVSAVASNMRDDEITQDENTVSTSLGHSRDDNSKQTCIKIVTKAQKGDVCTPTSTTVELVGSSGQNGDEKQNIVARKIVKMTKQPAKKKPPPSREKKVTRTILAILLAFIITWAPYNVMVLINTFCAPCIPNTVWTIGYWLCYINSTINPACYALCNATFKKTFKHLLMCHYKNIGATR

[9] = target: Muscarinic acetylcholine receptor M3 (Rattus norvegicus) (UniProt P08483); assay: Inhibitory activity against M3 muscarinic receptor binding in rat submaxillary gland by [3H]NMS at 10 uM concentration; assay type: tissue-based
Procedure, shortened: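 Rat submaxillary gland homogenate. […] Nonspecific binding defined with 10 μM atropine. Percent inhibition of specific binding scored, with IC50 not derivable when inhibition stayed below 50%.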

T2 sequence (Q8VH26 whole entry): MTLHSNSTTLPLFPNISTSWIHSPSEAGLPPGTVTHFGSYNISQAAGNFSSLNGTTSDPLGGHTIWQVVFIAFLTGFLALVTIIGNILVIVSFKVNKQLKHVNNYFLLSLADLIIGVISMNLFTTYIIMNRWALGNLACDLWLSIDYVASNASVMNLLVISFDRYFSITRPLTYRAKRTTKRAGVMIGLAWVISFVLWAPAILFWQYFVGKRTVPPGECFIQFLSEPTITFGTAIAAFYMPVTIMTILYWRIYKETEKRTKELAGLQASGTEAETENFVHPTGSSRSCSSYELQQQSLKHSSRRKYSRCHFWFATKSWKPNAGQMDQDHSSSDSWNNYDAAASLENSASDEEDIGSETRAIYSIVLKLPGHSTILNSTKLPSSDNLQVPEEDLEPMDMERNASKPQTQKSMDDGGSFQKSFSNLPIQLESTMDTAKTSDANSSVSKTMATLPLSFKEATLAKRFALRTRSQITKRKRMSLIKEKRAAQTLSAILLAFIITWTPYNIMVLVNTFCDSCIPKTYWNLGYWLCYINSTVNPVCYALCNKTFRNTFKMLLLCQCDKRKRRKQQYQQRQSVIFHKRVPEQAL
Chain of Muscarinic acetylcholine receptor M3 (Rattus norvegicus, UniProt P08483) (P08483 whole entry): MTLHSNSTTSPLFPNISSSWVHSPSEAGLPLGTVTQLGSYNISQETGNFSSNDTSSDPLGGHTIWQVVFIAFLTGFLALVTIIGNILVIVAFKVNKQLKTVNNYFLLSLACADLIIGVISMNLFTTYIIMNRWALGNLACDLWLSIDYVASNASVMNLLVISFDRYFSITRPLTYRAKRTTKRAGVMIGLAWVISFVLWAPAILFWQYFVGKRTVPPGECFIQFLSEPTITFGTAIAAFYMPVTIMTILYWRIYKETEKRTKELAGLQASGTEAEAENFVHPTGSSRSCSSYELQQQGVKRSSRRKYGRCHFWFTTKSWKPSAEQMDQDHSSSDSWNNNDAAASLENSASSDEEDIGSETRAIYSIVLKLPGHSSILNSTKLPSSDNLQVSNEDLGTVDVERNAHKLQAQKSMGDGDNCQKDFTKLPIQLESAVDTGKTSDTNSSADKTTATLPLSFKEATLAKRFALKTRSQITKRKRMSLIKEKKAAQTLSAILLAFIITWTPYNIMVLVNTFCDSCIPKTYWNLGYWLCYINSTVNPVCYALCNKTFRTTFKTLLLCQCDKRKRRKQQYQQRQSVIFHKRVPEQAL
Chain of Muscarinic acetylcholine receptor M3 (Rattus norvegicus) (P08483 whole entry, looked up): as the sequence (P08483 whole entry) above

Row | Compound | Ki [1] [nM] | Ki [2] [nM] | Log Ki [3] | Kb [4] [nM] | Kb [5] [nM] | Kb [6] [nM] | Ratio [7] | Ki [8] [nM] | inhibition [9] [%]
1 | CCN(CC)CCCCC1CCN(CC(=O)N2c3ccccc3C(=O)Nc3cccnc32)CC1 | 105 | 251 | -7.82 | 100 |  |  |  |  | 
2 | CCN(CC)CCCCCCN(CC(=O)N1c2ccccc2C(=O)Nc2cccnc21)CC(=O)N1c2ccccc2C(=O)Nc2cccnc21 |  |  |  |  | > 10000 | 1050 | > 10 |  | 
3 | COc1ccccc1CN(CCCCCCN(C)CCCCCCCCN(C)CCCCCCN(CC(=O)N1c2ccccc2C(=O)Nc2cccnc21)Cc1ccccc1OC)CC(=O)N1c2ccccc2C(=O)Nc2cccnc21.O=C(O)C(=O)O.O=C(O)C(=O)O.O=C(O)C(=O)O.O=C(O)C(=O)O | 1.26 | 251 | -7.8 | 2040 |  | 47.9 | 26 | 3.72 | 
4 | CN(CCCCCCN)CCCCCCCCN(C)CCCCCCNCC(=O)N1c2ccccc2C(=O)Nc2cccnc21 | 2.69 | 468 | -7.74 | 661 |  |  |  |  | 
5 | COc1ccccc1CNCCCCCCNCCCCCCCCNCCCCCCNCc1ccccc1OC [METHOCTRAMINE] |  |  | -7.58 |  |  |  |  |  | 
6 | COc1ccccc1CNCCCCCCN(C)CCCCCCCCN(C)CCCCCCNCc1ccccc1OC |  |  |  |  |  |  | 48 |  | 
7 | CN(CCCCCCN)CCCCCCCCN(C)CCCCCCN(CC(=O)N1c2ccccc2C(=O)Nc2cccnc21)CC(=O)N1c2ccccc2C(=O)Nc2cccnc21.O=C(O)C(=O)O.O=C(O)C(=O)O.O=C(O)C(=O)O.O=C(O)C(=O)O | 2.51 | 6760 | -6.72 | 1550 |  | 5.89 | 260 | 12.9 | 
8 | COc1ccccc1CN(CCCCCCN(C)CCCCCCCCN(C)CCCCCCNCC(=O)N1c2ccccc2C(=O)Nc2cccnc21)CC(=O)N1c2ccccc2C(=O)Nc2cccnc21.O=C(O)C(=O)O.O=C(O)C(=O)O.O=C(O)C(=O)O.O=C(O)C(=O)O | 1.86 |  | -8.22 | 417 |  | 1.58 | 260 | 1.58 | < 50
9 | CN(CCCCCCN)CCCCCCCCN(C)CCCCCCN |  |  |  | 7590 |  | 282 | 27 |  | 
10 | CCCCN(CC(=O)N1c2ccccc2C(=O)Nc2cccnc21)CC(=O)N1c2ccccc2C(=O)Nc2cccnc21 |  |  |  |  | > 10000 | 1580 | > 6 |  | 
11 | CN(CCCCCCCCN(C)CCCCCCN(CC(=O)N1c2ccccc2C(=O)Nc2cccnc21)CC(=O)N1c2ccccc2C(=O)Nc2cccnc21)CCCCCCNCC(=O)N1c2ccccc2C(=O)Nc2cccnc21 [TRIPITRAMINE] |  |  | -7.93 |  |  |  |  |  | 
12 | CN(CCCCCCCCN(C)CCCCCCNCC(=O)N1c2ccccc2C(=O)Nc2cccnc21)CCCCCCNCC(=O)N1c2ccccc2C(=O)Nc2cccnc21 | 1.7 | 174 | -8.52 |  |  |  |  | 2.4 | 
13 | CCN(CC)CCCCCCNCc1ccccc1OC |  |  |  |  | > 10000 | 2510 | > 4 |  | 
14 | COc1ccccc1CNCCCCCCN(C)CCCCCCCCN(C)CCCCCCNCC(=O)N1c2ccccc2C(=O)Nc2cccnc21 | 28.2 | 794 | -7.24 | 575 |  | 3.09 | 190 | 1.7 | 
15 | CCN(CC)CCCCCCNCC(=O)N1c2ccccc2C(=O)Nc2cccnc21 |  |  |  | 832 |  | 251 | 3 |  | 
16 | CCN(CC)CCCCCCN(CC(=O)N1c2ccccc2C(=O)Nc2cccnc21)Cc1ccccc1OC |  |  |  | 1260 |  | 178 | 7 |  | 
17 | COc1ccccc1CNCCCCCCNCCCCCCCCNCCCCCCN |  |  |  | 1550 |  | 91.2 | 17 |  | 
18 | CN(CCCCCCCCN(C)CCCCCCN(CC(=O)N1c2ccccc2C(=O)Nc2cccnc21)CC(=O)N1c2ccccc2C(=O)Nc2cccnc21)CCCCCCN(CC(=O)N1c2ccccc2C(=O)Nc2cccnc21)CC(=O)N1c2ccccc2C(=O)Nc2cccnc21.O=C(O)C(=O)O.O=C(O)C(=O)O.O=C(O)C(=O)O.O=C(O)C(=O)O | 4.79 | 155 | -7.05 | 759 |  | 15.5 | 49 | 21.9 | 
19 | COc1ccccc1CNCCCCCCN(C)CCCCCCCCN(C)CCCCCCN(CC(=O)N1c2ccccc2C(=O)Nc2cccnc21)CC(=O)N1c2ccccc2C(=O)Nc2cccnc21.O=C(O)C(=O)O.O=C(O)C(=O)O.O=C(O)C(=O)O.O=C(O)C(=O)O | 15.8 | 2510 | -7.9 | 447 |  | 4.57 | 98 | 18.6 | 
